Measured values taken from ChEMBL document CHEMBL4196179, “Synthesis and Pharmacological Evaluation of Noscapine-Inspired 5-Substituted Tetrahydroisoquinolines as Cytotoxic Agents” (J Med Chem, 2018).
Activity calls are given as the source filed them. The rule behind the calls is not given here.

What was measured:
PANC-1 [1] = experiment: Cell cycle arrest in human PANC1 cells assessed as increase in accumulation at G2/M phase at 10 uM after 18 hrs by Hoechst 33342 staining based FACS analysis relative to control; format: functional
How it was run: (§1)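 Cells seeded 48 h beforehand, treated 18 h with test compounds at 10 µM or vincristine at 100 nM, then trypsinised and stained with Hoechst 33342 for 60 min; FACS read at 450 nm; % G2/M increase calculated relative to 0.1% DMSO vehicle; mean ± SEM of three independent experiments.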

MCF7 [2] = experiment: Cell cycle arrest in human MCF7 cells assessed as increase in accumulation at G2/M phase at 10 uM after 18 hrs by Hoechst 33342 staining based FACS analysis relative to control; format: functional; how it was run: as §1
[3] = Binding affinity to recombinant P-gp cys-less mutant (unknown origin) in proteoliposomes assessed as increase in ATP hydrolysis rate after 40 mins by colorimetric assay; design: species or system Homo sapiens
How it was run: (§2)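 P-gp expressed in High-Five insect cells via recombinant baculovirus, IMAC-purified and reconstituted into proteoliposomes; 0.1-0.5 µg incubated with 2 mM ATP and drug at 10^-9 to 10^-4 M for 40 min at 37 °C; liberated Pi measured colorimetrically; EC50 and extent of stimulation from dose-response fit against drug-free basal activity.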

PANC-1 [4] = experiment: Cell cycle arrest in human PANC1 cells assessed as accumulation at G1 phase at 10 uM after 18 hrs by Hoechst 33342 staining based FACS analysis (reference value: 70.7%); format: functional
MCF7 [5] = experiment: Effect on calcein-AM accumulation in human wild type MCF7 cells at 1 uM by fluorescence assay; format: functional, cell-based
How it was run: (§3)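 Cells seeded at 2 × 10^3/well and grown 2 d, washed and placed in HBSS; test compound added at 2X in HBSS with DMSO ≤1% final, then calcein-AM at 1 µM final; intracellular fluorescence followed over time, rate taken as slope from linear regression.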

Sus scrofa = species on record: Sus scrofa; experiment: Inhibition of pig tubulin polymerization assessed as Vmax of tubulin polymerization at 10 uM after 60 mins turbidimetric analysis (reference value: 27 +/- 2 milliOD/min)
Homo sapiens [6] = species on record: Homo sapiens; experiment: Inhibition of P-gp in human NCI/ADR-RES cells assessed as potentiation of vinblastine-induced cytotoxicity by measuring combination index at 0.3 uM compound concentration after 6 days by MTT assay; format: cell-based
MCF7 [7] = experiment: Synergistic antiproliferative activity against human MCF7 cells assessed as reduction in cell viability at 0.1 uM after 6 days in presence of vinblastine by MTT assay; format: functional
Homo sapiens [8] = species on record: Homo sapiens; experiment: Inhibition of P-gp in human NCI/ADR-RES cells assessed as potentiation of vinblastine-induced cytotoxicity by measuring combination index at 1 uM compound concentration after 6 days by MTT assay; format: cell-based
MCF7 [9] = experiment: Antiproliferative activity against human MCF7 cells after 6 days by MTT assay; format: functional, cell-based; conditions: MCF7, 144 h
How it was run: (§4)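 Cells seeded overnight at 1500/well, then exposed to a range of concentrations for 6 d; viability by MTT (570 nm, background-subtracted, normalised to untreated control = 100%); EC50 from sigmoidal dose-response fit by non-linear least squares; mean ± SEM of at least 8 independent observations. MCF-7 in MEMα + 10% FBS; NCI/AdrRES in DMEM + 10% FCS with periodic 3 µM doxorubicin selection.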

Homo sapiens [10] = species on record: Homo sapiens; experiment: Inhibition of P-gp in human NCI/ADR-RES cells assessed as potentiation of vinblastine-induced cytotoxicity by measuring combination index at 0.1 uM compound concentration after 6 days by MTT assay; format: cell-based
NCI/ADR-RES [11] = experiment: Antiproliferative activity against human NCI/ADR-RES cells after 6 days by MTT assay; format: functional, cell-based; conditions: 144 h; how it was run: as §4
MCF7 [12] = experiment: Synergistic antiproliferative activity against human MCF7 cells assessed as reduction in cell viability at 0.3 uM after 6 days in presence of vinblastine by MTT assay; format: functional
PANC-1 [13] = experiment: Cell cycle arrest in human PANC1 cells assessed as accumulation at S phase at 10 uM after 18 hrs by Hoechst 33342 staining based FACS analysis (reference value: 11.1%); format: functional
PANC-1 [14] = experiment: Cell cycle arrest in human PANC1 cells assessed as accumulation at G2/M phase at 10 uM after 18 hrs by Hoechst 33342 staining based FACS analysis (reference value: 13.7%); format: functional
NCI/ADR-RES [15] = experiment: Inhibition of P-gp in human NCI/ADR-RES cells assessed as rate of calcein-AM accumulation at 1 uM by fluorescence assay; format: cell-based; how it was run: as §3
MCF7 [16] = experiment: Synergistic antiproliferative activity against human MCF7 cells assessed as reduction in cell viability at 1 uM after 6 days in presence of vinblastine by MTT assay; format: functional
Homo sapiens [17] = species on record: Homo sapiens; experiment: Binding affinity to recombinant P-gp cys-less mutant (unknown origin) in proteoliposomes assessed as increase in ATP hydrolysis rate at 10^-9 to 10^-4 M after 40 mins by colorimetric assay relative to basal control; how it was run: as §2
PANC-1 [18] = experiment: Cell cycle arrest in human PANC1 cells assessed as accumulation at G2/M phase at 100 nM after 18 hrs by Hoechst 33342 staining based FACS analysis (reference value: 13.7%); format: functional
PANC-1 [19] = experiment: Cell cycle arrest in human PANC1 cells assessed as increase in accumulation at G2/M phase at 100 nM after 18 hrs by Hoechst 33342 staining based FACS analysis relative to control; format: functional; how it was run: as §1
MCF7 [20] = experiment: Cell cycle arrest in human MCF7 cells assessed as increase in accumulation at G2/M phase at 100 nM after 18 hrs by Hoechst 33342 staining based FACS analysis relative to control; format: functional; how it was run: as §1
PANC-1 [21] = experiment: Cell cycle arrest in human PANC1 cells assessed as accumulation at G1 phase at 100 nM after 18 hrs by Hoechst 33342 staining based FACS analysis (reference value: 70.7%); format: functional
PANC-1 [22] = experiment: Cell cycle arrest in human PANC1 cells assessed as accumulation at S phase at 100 nM after 18 hrs by Hoechst 33342 staining based FACS analysis (reference value: 11.1%); format: functional
MCF7 [23] = experiment: Cytotoxicity against human MCF7 cells assessed as reduction in cell viability after 5 days by cellTiter-blue assay; format: functional, cell-based; conditions: MCF7, 120 h
PC-3 = experiment: Cytotoxicity against human PC3 cells assessed as reduction in cell viability after 5 days by cellTiter-blue assay; format: functional, cell-based; conditions: PC-3, 120 h

Compound: COc1cccc(C2c3c(c(Br)c4c(c3OC)OCO4)CCN2C)c1OC (stereo not given)
- Activity (PANC-1 [1]): 16%
- Activity (MCF7 [2]): 29%

Compound: CCNC(=O)N1CCc2c(Br)c3c(c(OC)c2C1Cc1ccc(OC)cc1)OCO3 (stereo not given)
- EC50 [3]: 2400 nM
- Activity (PANC-1 [4]): 53.5%
- Activity (MCF7 [5]): inactive
- Vmax (milli optical density/minute) (Sus scrofa): 20
- CI (Homo sapiens [6]): 0.57
- CI (MCF7 [7]): 1.09
- Activity (PANC-1 [1]): 175%
- CI (Homo sapiens [8]): 0.95
- IC50 (MCF7 [9]): 2700 nM
- CI (Homo sapiens [10]): 0.6
- IC50 (NCI/ADR-RES [11]): 2500 nM
- Activity (MCF7 [2]): 208%
- CI (MCF7 [12]): 1.02
- Activity (PANC-1 [13]): 7.7%
- Activity (PANC-1 [14]): 36.8%
- Activity (NCI/ADR-RES [15]): 78 RFU/min
- CI (MCF7 [16]): 1.5
- fold change (FC) (Homo sapiens [17]): 6.2

Compound: COc1cc(CC2c3c(c(Br)c4c(c3OC)OCO4)CCN2C)cc(OC)c1OC (stereo not given)
- Activity (PANC-1 [1]): -1%
- Activity (MCF7 [2]): -8%

Compound: CC[C@]1(O)C[C@H]2CN(CCc3c([nH]c4ccccc34)[C@@](C(=O)OC)(c3cc4c(cc3OC)N(C=O)[C@H]3[C@@](O)(C(=O)OC)[C@H](OC(C)=O)[C@]5(CC)C=CCN6CC[C@]43[C@@H]65)C2)C1 [VINCRISTINE]
- Activity (PANC-1 [18]): 64.1%
- Activity (PANC-1 [19]): 265%
- Activity (MCF7 [20]): 283%
- Activity (PANC-1 [21]): 21.2%
- Activity (PANC-1 [22]): 9.7%

Compound: CCNC(=O)N1CCc2c(Br)c3c(c(OC)c2C1Cc1cc(OC)c(OC)c(OC)c1)OCO3 (stereo not given)
- Activity (PANC-1 [1]): -4%
- Activity (MCF7 [2]): 5%

Compound: CCNC(=O)N1CCc2c(Br)c3c(c(OC)c2C1Cc1ccccc1)OCO3 (stereo not given)
- Activity (PANC-1 [1]): -8%
- Activity (MCF7 [2]): 1%

Compound: CCNC(=O)N1CCc2cc3c(c(OC)c2[C@@H]1[C@H]1OC(=O)c2c1ccc(OC)c2OC)OCO3
- EC50 (MCF7 [23]): 3600 nM
- EC50 (PC-3): 6700 nM

Compound: COc1ccc(CC2c3c(c(Br)c4c(c3OC)OCO4)CCN2C)cc1OC (stereo not given)
- Activity (PANC-1 [1]): 0%
- Activity (MCF7 [2]): 19%

Compound: COc1ccc2c(c1OC)CC1c3c(c(Br)c4c(c3OC)OCO4)CCN1C2 (stereo not given)
- Activity (PANC-1 [1]): 9%
- Activity (MCF7 [2]): 28%

Compound: COc1c2c(c(Br)c3c1C(c1ccccc1)N(C)CC3)OCO2 (stereo not given)
- Activity (PANC-1 [1]): -7%
- Activity (MCF7 [2]): 18%

Compound: CCNC(=O)N1CCc2c(Br)c3c(c(OC)c2C1c1cccc(OC)c1OC)OCO3 (stereo not given)
- Activity (PANC-1 [1]): 14%
- Activity (MCF7 [2]): 19%

Compound: COc1ccc(C2c3c(c(Br)c4c(c3OC)OCO4)CCN2C)cc1 (stereo not given)
- Activity (PANC-1 [1]): 26%
- Activity (MCF7 [2]): 23%

Compound: CCNC(=O)N1CCc2c(Br)c3c(c(OC)c2C1Cc1cccc(OC)c1OC)OCO3 (stereo not given)
- Activity (PANC-1 [1]): 28%
- Activity (MCF7 [2]): 11%
